ChEMBL document CHEMBL1770123, “SPF32629A and SPF32629B: enantioselective synthesis, determination of absolute configuration, cytotoxicity and antibacterial evaluation” (Eur J Med Chem, 2011)
Values after ≈ are worked out from the molar mass of the structure shown. Active and inactive are the calls of the source. No cut-off for these calls is given here.

Legend:
Bacillus subtilis [1] = experiment: Antimicrobial activity against Bacillus subtilis after 24 hrs by microdilution method; type: functional
How it was run: (§1)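 Growth was judged by turbidity, and the MIC was taken as the minimum concentration giving the lowest growth. Amikacin served as reference.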

A549 [2] = experiment: Cytotoxicity against human A549 cells assessed as cell death at 10 ug after 48 hrs by MTT assay; type: functional
How it was run: (§2)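 A549 cells were grown in DMEM with 2 mmol L-glutamine, 10% FBS, penicillin (50 IU/mL) and streptomycin, at 37 °C and 5% CO2. 1×10^4 cells/well were plated and treated 24 h later with compound diluted in medium for 48 h. Controls were DMSO-matched and untreated wells. MTT 0.4 mg/mL in PBS was added for 4 h in the dark, then DMSO for 4 h. A540 was read and reported as % live cells relative to untreated.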

Staphylococcus aureus [3] = experiment: Antimicrobial activity against methicillin-resistant Staphylococcus aureus strain 4 TB5G at 500 ug/disc after 24 hrs by disc diffusion method; type: functional
How it was run: (§3)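 Disc diffusion on 2.4% Mueller-Hinton agar inoculated with the strain. Paper discs 6 mm across were loaded with test compound and placed on the agar. Plates were incubated at 37 °C for 24 h. Read-out was the diameter of the inhibition zone in mm.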

Klebsiella pneumoniae [4] = experiment: Antimicrobial activity against Klebsiella pneumoniae at 1000 ug/disc after 24 hrs by disc diffusion method; type: functional; details: for zone of inhibition at 1000 µg/disc: read-out: DIZ
A549 [5] = experiment: Cytotoxicity against human A549 cells assessed as cell death at 5 ug after 48 hrs by MTT assay; type: functional; how it was run: as §2
Staphylococcus aureus [6] = experiment: Antimicrobial activity against Staphylococcus aureus after 24 hrs by microdilution method; type: functional; how it was run: as §1
Staphylococcus aureus [7] = experiment: Antimicrobial activity against methicillin-resistant Staphylococcus aureus strain 2 TB4G at 1000 ug/disc after 24 hrs by disc diffusion method; type: functional; how it was run: as §3
A549 [8] = experiment: Cytotoxicity against human A549 cells assessed as cell death at 2 ug after 48 hrs by MTT assay; type: functional; how it was run: as §2
Staphylococcus aureus [9] = experiment: Antimicrobial activity against methicillin-resistant Staphylococcus aureus strain 1 TB3G after 24 hrs by microdilution method; type: functional
How it was run: (§4)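 Growth was judged by turbidity. The MIC was taken as the lowest concentration giving the lowest growth.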

Listeria monocytogenes [10] = experiment: Antimicrobial activity against Listeria monocytogenes at 500 ug/disc after 24 hrs by disc diffusion method; type: functional
Klebsiella pneumoniae [11] = experiment: Antimicrobial activity against Klebsiella pneumoniae after 24 hrs by microdilution method; type: functional; how it was run: as §1
Bacillus subtilis [12] = experiment: Antimicrobial activity against Bacillus subtilis at 500 ug/disc after 24 hrs by disc diffusion method; type: functional; details: for zone of inhibition at 500 µg/disc: read-out: DIZ
[13] = system: Staphylococcus epidermidis; experiment: Antimicrobial activity against Staphylococcus epidermidis after 24 hrs by microdilution method; type: functional; how it was run: as §1
Salmonella typhimurium [14] = experiment: Antimicrobial activity against Salmonella Typhimurium at 1000 ug/disc after 24 hrs by disc diffusion method; type: functional, Salmonella enterica subsp. enterica serovar Typhimurium; details: Salmonella enterica, read-out: DIZ
Staphylococcus aureus [15] = experiment: Antimicrobial activity against methicillin-resistant Staphylococcus aureus strain 1 TB3G at 500 ug/disc after 24 hrs by disc diffusion method; type: functional; how it was run: as §3
Staphylococcus aureus [16] = experiment: Antimicrobial activity against Staphylococcus aureus at 500 ug/disc after 24 hrs by disc diffusion method; type: functional; how it was run: as §3
Staphylococcus aureus [17] = experiment: Antimicrobial activity against methicillin-resistant Staphylococcus aureus strain 1 TB3G at 1000 ug/disc after 24 hrs by disc diffusion method; type: functional; how it was run: as §3
Escherichia coli [18] = experiment: Antimicrobial activity against Escherichia coli at 500 ug/disc after 24 hrs by disc diffusion method; type: functional; details: for zone of inhibition at 500 µg/disc: read-out: DIZ
Salmonella typhimurium [19] = experiment: Antimicrobial activity against Salmonella Typhimurium at 500 ug/disc after 24 hrs by disc diffusion method; type: functional, Salmonella enterica subsp. enterica serovar Typhimurium; details: Salmonella enterica, read-out: DIZ
[20] = system: Staphylococcus epidermidis; experiment: Antimicrobial activity against Staphylococcus epidermidis at 1000 ug/disc after 24 hrs by disc diffusion method; type: functional; details: read-out: DIZ
Staphylococcus aureus [21] = experiment: Antimicrobial activity against Staphylococcus aureus at 1000 ug/disc after 24 hrs by disc diffusion method; type: functional
Staphylococcus aureus [22] = experiment: Antimicrobial activity against methicillin-resistant Staphylococcus aureus strain 4 TB5G after 24 hrs by microdilution method; type: functional; how it was run: as §4
A549 [23] = experiment: Cytotoxicity against human A549 cells assessed as cell death at 1 ug after 48 hrs by MTT assay; type: functional; how it was run: as §2
Klebsiella pneumoniae [24] = experiment: Antimicrobial activity against Klebsiella pneumoniae at 500 ug/disc after 24 hrs by disc diffusion method; type: functional; details: for zone of inhibition at 500 µg/disc: read-out: DIZ
Listeria monocytogenes [25] = experiment: Antimicrobial activity against Listeria monocytogenes after 24 hrs by microdilution method; type: functional; how it was run: as §1
[26] = system: Staphylococcus epidermidis; experiment: Antimicrobial activity against Staphylococcus epidermidis at 500 ug/disc after 24 hrs by disc diffusion method; type: functional; details: for zone of inhibition at 500 µg/disc: read-out: DIZ
Escherichia coli [27] = experiment: Antimicrobial activity against Escherichia coli at 1000 ug/disc after 24 hrs by disc diffusion method; type: functional; details: for zone of inhibition at 1000 µg/disc: read-out: DIZ
A549 [28] = experiment: Cytotoxicity against human A549 cells assessed as cell death at 25 ug after 48 hrs by MTT assay; type: functional; how it was run: as §2
Bacillus subtilis [29] = experiment: Antimicrobial activity against Bacillus subtilis at 1000 ug/disc after 24 hrs by disc diffusion method; type: functional; details: for zone of inhibition at 1000 µg/disc: read-out: DIZ
Staphylococcus aureus [30] = experiment: Antimicrobial activity against methicillin-resistant Staphylococcus aureus strain 2 TB4G at 500 ug/disc after 24 hrs by disc diffusion method; type: functional; how it was run: as §3
Staphylococcus aureus [31] = experiment: Antimicrobial activity against methicillin-resistant Staphylococcus aureus strain 2 TB4G after 24 hrs by microdilution method; type: functional; how it was run: as §4
Staphylococcus aureus [32] = experiment: Antimicrobial activity against methicillin-resistant Staphylococcus aureus strain 4 TB5G at 1000 ug/disc after 24 hrs by disc diffusion method; type: functional; how it was run: as §3
Listeria monocytogenes [33] = experiment: Antimicrobial activity against Listeria monocytogenes at 1000 ug/disc after 24 hrs by disc diffusion method; type: functional
Escherichia coli [34] = experiment: Antimicrobial activity against Escherichia coli after 24 hrs by microdilution method; type: functional; how it was run: as §1
A549 [35] = experiment: Cytotoxicity against human A549 cells after 48 hrs by MTT assay; type: functional, cell-based; details: A549, 48 h
How it was run: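 A549 cells were kept in DMEM with 2 mM L-glutamine, 10% FBS, penicillin 50 IU/mL and streptomycin at 37 °C under 5% CO2. 1×10^4 cells per well were treated 24 h after seeding with compounds diluted in medium for 48 h. MTT (0.4 mg/mL in PBS) was added for 4 h in the dark, formazan was dissolved in DMSO for 4 h and absorbance read at 540 nm. Viability was expressed as % of untreated cells, and IC50 was derived.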

Salmonella typhimurium [36] = experiment: Antimicrobial activity against Salmonella Typhimurium after 24 hrs by microdilution method; type: functional, Salmonella enterica subsp. enterica serovar Typhimurium; details: Salmonella enterica; how it was run: as §1
Chymase = biological target: T1, Chymase (Homo sapiens, UniProt P23946); experiment: Inhibition of human chymase
T1 sequence (P23946 whole entry): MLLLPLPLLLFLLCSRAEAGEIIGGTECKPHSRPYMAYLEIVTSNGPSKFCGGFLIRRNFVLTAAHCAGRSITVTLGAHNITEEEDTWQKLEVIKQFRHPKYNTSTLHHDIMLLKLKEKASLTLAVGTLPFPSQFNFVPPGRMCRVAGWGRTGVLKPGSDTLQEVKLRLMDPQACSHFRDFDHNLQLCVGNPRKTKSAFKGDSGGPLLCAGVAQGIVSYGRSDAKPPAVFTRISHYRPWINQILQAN

[37] = Inhibition of human elastase

Structure (SMILES) | Activity (A549 [2]) [%] | zone of inhibition at 1000 µg/disc (Klebsiella pneumoniae [4]) [mm] | Activity (A549 [5]) [%] | Activity (A549 [8]) [%] | zone of inhibition at 500 µg/disc (Bacillus subtilis [12]) [mm] | zone of inhibition at 1000 µg/disc (Salmonella typhimurium [14]) [mm] | zone of inhibition at 500 µg/disc (Escherichia coli [18]) [mm] | zone of inhibition at 500 µg/disc (Salmonella typhimurium [19]) [mm] | zone of inhibition at 1000 µg/disc [20] [mm] | Activity (A549 [23]) [%] | zone of inhibition at 500 µg/disc (Klebsiella pneumoniae [24]) [mm] | zone of inhibition at 500 µg/disc [26] [mm] | zone of inhibition at 1000 µg/disc (Escherichia coli [27]) [mm] | Activity (A549 [28]) [%] | zone of inhibition at 1000 µg/disc (Bacillus subtilis [29]) [mm] | IC50 (A549 [35]) [µM] | diameter of the inhibition zone (DIZ) (Staphylococcus aureus [3]) | diameter of the inhibition zone (DIZ) (Staphylococcus aureus [7]) | diameter of the inhibition zone (DIZ) (Listeria monocytogenes [10]) | diameter of the inhibition zone (DIZ) (Staphylococcus aureus [15]) | further results
CC(C)CC(=O)O[C@H](c1ccccc1)c1cc(O)c(C(=O)O)c(=O)[nH]1 | 77.84 | 20 | 44.92 | 30.76 | 8 | 20 | 10 | 9 | 20 | 10.46 | 9 | 12 | 18 | 78.76 | 15 | 8 | – | – | – | – | MIC (Bacillus subtilis [1]): 100 µg/mL (≈ 290 µM); zone of inhibition at 500 µg/disc (Staphylococcus aureus [3]; read-out: DIZ): 5 mm; MIC (Staphylococcus aureus [6]): > 100 µg/mL; zone of inhibition at 1000 µg/disc (Staphylococcus aureus [7]; read-out: DIZ): 10 mm; MIC (Staphylococcus aureus [9]): > 100 µg/mL; zone of inhibition at 500 µg/disc (Listeria monocytogenes [10]; read-out: DIZ): 7 mm; MIC (Klebsiella pneumoniae [11]): > 100 µg/mL; MIC [13]: 25 µg/mL (≈ 72.4 µM); zone of inhibition at 500 µg/disc (Staphylococcus aureus [15]; read-out: DIZ): 7 mm; zone of inhibition at 500 µg/disc (Staphylococcus aureus [16]; read-out: DIZ): 11 mm; zone of inhibition at 1000 µg/disc (Staphylococcus aureus [17]; read-out: DIZ): 13 mm; zone of inhibition at 1000 µg/disc (Staphylococcus aureus [21]; read-out: DIZ): 18 mm; MIC (Staphylococcus aureus [22]): > 100 µg/mL; MIC (Listeria monocytogenes [25]): 100 µg/mL (≈ 290 µM); zone of inhibition at 500 µg/disc (Staphylococcus aureus [30]; read-out: DIZ): 6 mm; MIC (Staphylococcus aureus [31]): > 100 µg/mL; zone of inhibition at 1000 µg/disc (Staphylococcus aureus [32]; read-out: DIZ): 11 mm; zone of inhibition at 1000 µg/disc (Listeria monocytogenes [33]; read-out: DIZ): 15 mm; MIC (Escherichia coli [34]): 50 µg/mL (≈ 145 µM); MIC (Salmonella typhimurium [36]): > 100 µg/mL
CC(C)CC(=O)O[C@H](c1ccccc1)c1cc(O)cc(=O)[nH]1 | 50.39 | 24 | 48.82 | 18.59 | 10 | 20 | 13 | 12 | 17 | 3.13 | 14 | 8 | 20 | 75.78 | 19 | 10 | inactive | inactive | inactive | inactive | diameter of the inhibition zone (DIZ) (Staphylococcus aureus [16]): inactive; diameter of the inhibition zone (DIZ) (Staphylococcus aureus [17]): inactive; diameter of the inhibition zone (DIZ) (Staphylococcus aureus [21]): inactive; diameter of the inhibition zone (DIZ) (Staphylococcus aureus [30]): inactive; diameter of the inhibition zone (DIZ) (Staphylococcus aureus [32]): inactive; diameter of the inhibition zone (DIZ) (Listeria monocytogenes [33]): inactive
CC(C)CC(=O)OC(c1ccccc1)c1cc(O)cc(=O)[nH]1 (racemic) | 50.21 | – | 37.22 | 25.54 | – | 13 | – | 7 | 9 | 8.22 | – | – | – | 74.02 | – | 28 | inactive | inactive | inactive | inactive | diameter of the inhibition zone (DIZ) (Klebsiella pneumoniae [4]): inactive; diameter of the inhibition zone (DIZ) (Bacillus subtilis [12]): inactive; diameter of the inhibition zone (DIZ) (Staphylococcus aureus [16]): inactive; diameter of the inhibition zone (DIZ) (Staphylococcus aureus [17]): inactive; diameter of the inhibition zone (DIZ) (Escherichia coli [18]): inactive; diameter of the inhibition zone (DIZ) (Staphylococcus aureus [21]): inactive; diameter of the inhibition zone (DIZ) (Klebsiella pneumoniae [24]): inactive; diameter of the inhibition zone (DIZ) [26]: inactive; diameter of the inhibition zone (DIZ) (Escherichia coli [27]): inactive; diameter of the inhibition zone (DIZ) (Bacillus subtilis [29]): inactive; diameter of the inhibition zone (DIZ) (Staphylococcus aureus [30]): inactive; diameter of the inhibition zone (DIZ) (Staphylococcus aureus [32]): inactive; IC50 (Chymase): 0.83 µM; diameter of the inhibition zone (DIZ) (Listeria monocytogenes [33]): inactive; IC50 [37]: 4.9 µg/mL (≈ 16.3 µM)
